Laboratory results reported in ChEMBL document CHEMBL3112473, “Synthesis of a novel series of thiazole-based histone acetyltransferase inhibitors” (Bioorg Med Chem, 2014).
Active and inactive are the calls of the source.

Columns and labels:
Saccharomyces cerevisiae [1] = assay: Reduction of wild type Saccharomyces cerevisiae growth at 1 mM after 48 hrs; format: functional, organism-based
In short: (§1)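 Spot assay on S. cerevisiae. Wild type (S288c or BY4742) and isogenic HAT deletion strains were used: gcn5Δ, elp3Δ and sas2Δ in S288c; gcn5Δ and rtt109Δ in BY4742. Growth was scored against wild type after 48 h at 28 °C.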

Saccharomyces cerevisiae [2] = assay: Reduction of growth of Saccharomyces cerevisiae harboring gcn5delta mutant at 1 mM after 48 hrs; format: functional, organism-based; in short: as §1
Saccharomyces cerevisiae [3] = assay: Growth inhibition of Saccharomyces cerevisiae S288c harboring sas2delta mutant at 0.75 mM after 48 hrs; format: functional, organism-based; in short: as §1
Saccharomyces cerevisiae [4] = assay: Growth inhibition of Saccharomyces cerevisiae BY4742 harboring gcn5delta mutant at 0.75 mM after 48 hrs; format: functional, organism-based; in short: as §1
Saccharomyces cerevisiae [5] = assay: Growth inhibition of Saccharomyces cerevisiae S288c harboring elp3delta mutant at 0.75 mM after 48 hrs; format: functional, organism-based; in short: as §1
Saccharomyces cerevisiae [6] = assay: Growth inhibition of Saccharomyces cerevisiae S288c harboring gcn5delta mutant at 0.75 mM after 48 hrs; format: functional, organism-based; in short: as §1
Saccharomyces cerevisiae [7] = assay: Growth inhibition of Saccharomyces cerevisiae BY4742 harboring rtt109delta mutant at 0.75 mM after 48 hrs; format: functional, organism-based; in short: as §1
[8] = target: Histone acetyltransferase p300 (Homo sapiens) (UniProt Q09472); assay: Inhibition of human recombinant histone acetyltransferase p300 assessed as acetylation of histone H3 at 0.6 mM
Chain of Histone acetyltransferase p300 (Homo sapiens) (Q09472 whole entry, the tested form may be a part): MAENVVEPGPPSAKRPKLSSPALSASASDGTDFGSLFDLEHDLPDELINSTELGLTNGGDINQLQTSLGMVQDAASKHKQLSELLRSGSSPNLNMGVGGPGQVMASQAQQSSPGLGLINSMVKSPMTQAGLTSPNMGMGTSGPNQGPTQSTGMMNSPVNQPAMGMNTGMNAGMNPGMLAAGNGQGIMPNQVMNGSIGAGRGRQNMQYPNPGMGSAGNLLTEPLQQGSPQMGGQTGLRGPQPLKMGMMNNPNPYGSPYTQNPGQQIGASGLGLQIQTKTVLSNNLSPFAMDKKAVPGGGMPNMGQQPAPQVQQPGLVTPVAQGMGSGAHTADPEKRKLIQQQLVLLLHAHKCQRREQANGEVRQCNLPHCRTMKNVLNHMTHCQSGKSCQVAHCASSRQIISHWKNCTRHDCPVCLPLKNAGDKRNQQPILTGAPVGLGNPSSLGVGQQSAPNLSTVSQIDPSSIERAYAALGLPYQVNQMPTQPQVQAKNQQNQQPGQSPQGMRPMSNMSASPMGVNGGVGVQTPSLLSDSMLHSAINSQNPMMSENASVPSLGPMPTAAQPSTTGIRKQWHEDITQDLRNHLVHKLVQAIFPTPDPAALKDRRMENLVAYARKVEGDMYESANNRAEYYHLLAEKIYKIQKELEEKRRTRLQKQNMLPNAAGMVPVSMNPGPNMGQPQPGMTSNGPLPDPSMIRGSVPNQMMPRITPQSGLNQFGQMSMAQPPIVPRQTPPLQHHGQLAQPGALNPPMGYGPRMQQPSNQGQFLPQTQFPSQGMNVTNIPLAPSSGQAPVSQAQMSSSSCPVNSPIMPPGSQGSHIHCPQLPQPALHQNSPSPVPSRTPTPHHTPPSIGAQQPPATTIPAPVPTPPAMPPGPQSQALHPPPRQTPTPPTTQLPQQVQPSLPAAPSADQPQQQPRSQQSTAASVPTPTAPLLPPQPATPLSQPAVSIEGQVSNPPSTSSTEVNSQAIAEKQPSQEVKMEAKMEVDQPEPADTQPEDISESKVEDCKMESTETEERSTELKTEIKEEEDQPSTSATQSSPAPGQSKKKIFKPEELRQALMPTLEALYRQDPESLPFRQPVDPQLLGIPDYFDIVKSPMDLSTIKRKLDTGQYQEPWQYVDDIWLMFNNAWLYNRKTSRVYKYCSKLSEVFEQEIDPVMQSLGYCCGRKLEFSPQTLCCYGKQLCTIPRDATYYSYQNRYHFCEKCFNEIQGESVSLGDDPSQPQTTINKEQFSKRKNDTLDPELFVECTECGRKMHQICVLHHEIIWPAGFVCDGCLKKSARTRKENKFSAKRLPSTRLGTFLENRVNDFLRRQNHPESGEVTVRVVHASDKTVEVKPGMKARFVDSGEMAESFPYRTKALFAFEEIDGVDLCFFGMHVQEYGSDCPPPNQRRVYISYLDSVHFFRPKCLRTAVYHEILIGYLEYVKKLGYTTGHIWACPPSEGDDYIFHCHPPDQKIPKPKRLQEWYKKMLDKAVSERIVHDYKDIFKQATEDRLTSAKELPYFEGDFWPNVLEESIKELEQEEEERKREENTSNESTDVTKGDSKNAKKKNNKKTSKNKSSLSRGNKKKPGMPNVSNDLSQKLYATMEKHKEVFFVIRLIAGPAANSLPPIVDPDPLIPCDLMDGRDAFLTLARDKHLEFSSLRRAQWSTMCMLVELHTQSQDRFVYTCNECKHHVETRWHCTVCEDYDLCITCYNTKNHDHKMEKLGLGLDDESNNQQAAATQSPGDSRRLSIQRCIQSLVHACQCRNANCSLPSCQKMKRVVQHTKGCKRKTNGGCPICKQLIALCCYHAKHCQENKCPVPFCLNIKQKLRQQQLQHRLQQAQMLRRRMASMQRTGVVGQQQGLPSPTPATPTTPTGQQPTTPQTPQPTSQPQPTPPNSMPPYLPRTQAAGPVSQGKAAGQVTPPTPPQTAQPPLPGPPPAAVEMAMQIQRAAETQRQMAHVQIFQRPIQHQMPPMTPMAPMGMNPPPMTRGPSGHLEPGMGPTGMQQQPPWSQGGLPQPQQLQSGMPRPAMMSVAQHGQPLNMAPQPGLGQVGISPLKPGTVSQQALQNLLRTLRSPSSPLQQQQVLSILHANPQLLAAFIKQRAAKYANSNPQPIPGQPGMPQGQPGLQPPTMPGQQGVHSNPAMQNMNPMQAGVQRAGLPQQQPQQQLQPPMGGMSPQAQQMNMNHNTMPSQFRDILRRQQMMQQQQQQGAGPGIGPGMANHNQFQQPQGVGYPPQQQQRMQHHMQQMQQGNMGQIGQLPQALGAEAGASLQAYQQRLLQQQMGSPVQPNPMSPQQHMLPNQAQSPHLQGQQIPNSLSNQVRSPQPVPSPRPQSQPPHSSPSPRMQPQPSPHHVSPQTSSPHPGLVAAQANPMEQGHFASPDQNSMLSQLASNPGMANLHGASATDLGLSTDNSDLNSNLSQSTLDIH
In short: (§2)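 Fluorescent in vitro HAT kit assay. Human recombinant HAT catalytic domains (Gcn5, p300, PCAF) were incubated with acetyl-CoA and histone H3 substrate, with inhibitor at 0.15, 0.3 and 0.6 mM. Anacardic acid at 15 µM served as reference. Residual activity measured relative to untreated control. Each reaction run three times, standard errors given.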

Saccharomyces cerevisiae [9] = assay: Reduction of wild type Saccharomyces cerevisiae growth at 0.2 mM after 48 hrs; format: functional, organism-based; in short: as §1
U-87MG ATCC [10] = assay: Inhibition of histone acetyltransferase in human U87 cells assessed as AcH3 and H3AcK18 level after 48 to 72 hrs by Western blotting; format: cell-based
In short: (§3)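 HeLa, U87 and BE-SK-N-BE(2) cells incubated with compound at 50 or 100 µM for 48 or 72 h. Total lysates in 2× Laemmli buffer, boiled 10 min, run on 15% SDS-PAGE and blotted. Probed for acetyl-H3 and H3K18ac, with GAPDH as constitutive control.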

Saccharomyces cerevisiae [11] = assay: Growth inhibition of Saccharomyces cerevisiae S288c harboring gcn5delta mutant at 0.2 mM after 48 hrs; format: functional, organism-based; in short: as §1
HeLa [12] = assay: Cytotoxicity against human HeLa cells assessed as cell viability at 50 to 100 uM after 48 to 72 hrs by trypan blue exclusion assay; format: cell-based
In short: (§4)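 Trypan blue exclusion on HeLa, U87 glioblastoma and BE-SK-N-BE(2) neuroblastoma cells. Compound added at final 50 and 100 µM and incubated 48 or 72 h at 37 °C, then cells collected and counted. About 1.5 × 10⁵ cells counted per point. Viability given as mean percentage of viable/dead cells relative to untreated controls.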

U-87MG ATCC [13] = assay: Inhibition of histone acetyltransferase in human U87 cells assessed as AcH3 and H3AcK18 level after 72 hrs by Western blotting; format: cell-based; in short: as §3
Homo sapiens [14] = species: Homo sapiens; assay: Inhibition of histone acetyltransferase in human BE-SK-N-BE(2) cells assessed as AcH3 and H3AcK18 level after 72 hrs by Western blotting; format: cell-based; in short: as §3
Saccharomyces cerevisiae [15] = assay: Growth inhibition of Saccharomyces cerevisiae BY4742 harboring gcn5delta mutant at 0.2 mM after 48 hrs; format: functional, organism-based; in short: as §1
[16] = Cytotoxicity against human BE-SK-N-BE(2) cells assessed as cell viability at 100 uM after 48 to 72 hrs by trypan blue exclusion assay; format: cell-based; settings: read-out: Activity; in short: as §4
[17] = target: Histone acetyltransferase KAT2B (Homo sapiens) (UniProt Q92831); assay: Inhibition of human recombinant histone acetyltransferase PCAF assessed as acetylation of histone H3 at 0.15 to 0.6 mM; in short: as §2
Chain of Histone acetyltransferase KAT2B (Homo sapiens) (Q92831 whole entry, looked up): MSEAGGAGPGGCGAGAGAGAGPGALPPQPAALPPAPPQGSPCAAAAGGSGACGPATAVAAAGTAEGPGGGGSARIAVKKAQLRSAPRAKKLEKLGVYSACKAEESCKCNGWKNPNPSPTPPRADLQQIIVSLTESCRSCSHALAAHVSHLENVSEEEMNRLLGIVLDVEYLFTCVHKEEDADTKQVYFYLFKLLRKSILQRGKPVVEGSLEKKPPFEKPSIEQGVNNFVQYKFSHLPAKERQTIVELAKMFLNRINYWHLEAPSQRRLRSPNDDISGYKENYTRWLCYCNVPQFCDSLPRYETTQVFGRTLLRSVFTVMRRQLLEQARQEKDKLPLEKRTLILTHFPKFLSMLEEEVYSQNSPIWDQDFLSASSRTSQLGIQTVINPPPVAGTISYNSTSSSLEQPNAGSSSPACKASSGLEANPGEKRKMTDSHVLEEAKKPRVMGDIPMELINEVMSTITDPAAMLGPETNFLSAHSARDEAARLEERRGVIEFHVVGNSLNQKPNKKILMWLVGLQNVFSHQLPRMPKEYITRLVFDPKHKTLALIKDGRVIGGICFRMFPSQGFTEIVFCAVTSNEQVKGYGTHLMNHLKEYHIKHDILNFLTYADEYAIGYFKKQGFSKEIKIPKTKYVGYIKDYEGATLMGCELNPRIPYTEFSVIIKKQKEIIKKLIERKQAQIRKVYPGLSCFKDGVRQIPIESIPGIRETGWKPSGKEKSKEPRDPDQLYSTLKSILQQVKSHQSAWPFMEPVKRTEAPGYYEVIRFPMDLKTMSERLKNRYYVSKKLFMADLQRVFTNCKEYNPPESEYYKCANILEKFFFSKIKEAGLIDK

Saccharomyces cerevisiae [18] = assay: Growth inhibition of Saccharomyces cerevisiae S288c harboring gcn5delta mutant after 48 hrs; format: functional, organism-based; in short: as §1
Homo sapiens [19] = species: Homo sapiens; assay: Inhibition of histone acetyltransferase in human BE-SK-N-BE(2) cells assessed as AcH3 and H3AcK18 level after 48 to 72 hrs by Western blotting; format: cell-based; in short: as §3
Saccharomyces cerevisiae [20] = assay: Growth inhibition of Saccharomyces cerevisiae BY4742 harboring gcn5delta mutant after 48 hrs; format: functional, organism-based; in short: as §1
[21] = target: T1, Histone acetyltransferase SAS2 (Saccharomyces cerevisiae (strain ATCC 204508 / S288c) (Baker's yeast)) (UniProt P40963); assay: Inhibition of Saccharomyces cerevisiae S288c histone acetyltransferase assessed as acetylation of histone H4 at 0.6 to 0.8 mM by Western blotting
T1 sequence (whole entry): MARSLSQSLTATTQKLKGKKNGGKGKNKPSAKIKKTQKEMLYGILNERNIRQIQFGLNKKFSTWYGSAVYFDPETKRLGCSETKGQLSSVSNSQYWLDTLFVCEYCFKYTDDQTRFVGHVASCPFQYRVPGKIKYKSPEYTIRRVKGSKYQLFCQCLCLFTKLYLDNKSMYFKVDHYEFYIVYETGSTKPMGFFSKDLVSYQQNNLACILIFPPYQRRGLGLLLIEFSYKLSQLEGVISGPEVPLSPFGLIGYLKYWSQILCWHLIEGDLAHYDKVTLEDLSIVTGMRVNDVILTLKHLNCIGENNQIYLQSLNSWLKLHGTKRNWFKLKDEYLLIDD
In short: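 S288c wild-type yeast grown at 28 °C in YPD with 1% DMSO, plus compound at 0.6 or 0.8 mM. Total protein extracts boiled in Laemmli buffer, run on 15% SDS-PAGE and blotted. Probed for pan-acetylated H3 and H4, with unmodified H3 and ADA2 as loading standards. Acetylation normalized to ADA2. Triplicate experiments, SD reported.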

[22] = Cytotoxicity against human U87 cells assessed as cell viability at 50 to 100 uM after 48 to 72 hrs by trypan blue exclusion assay; format: cell-based; settings: u-87mg atcc; in short: as §4
HeLa [23] = assay: Inhibition of histone acetyltransferase in human HeLa cells assessed as AcH3 and H3AcK18 level after 72 hrs by Western blotting; format: cell-based; in short: as §3
HeLa [24] = assay: Inhibition of histone acetyltransferase in human HeLa cells assessed as AcH3 and H3AcK18 level after 48 to 72 hrs by Western blotting; format: cell-based; in short: as §3
[25] = target: Histone acetyltransferase GCN5 (Saccharomyces cerevisiae) (UniProt Q03330); assay: Inhibition of Saccharomyces cerevisiae S288c histone acetyltransferase assessed as acetylation of histone H3 at 0.6 to 0.8 mM by Western blotting
Chain of Histone acetyltransferase GCN5 (Saccharomyces cerevisiae) (Q03330 whole entry, looked up): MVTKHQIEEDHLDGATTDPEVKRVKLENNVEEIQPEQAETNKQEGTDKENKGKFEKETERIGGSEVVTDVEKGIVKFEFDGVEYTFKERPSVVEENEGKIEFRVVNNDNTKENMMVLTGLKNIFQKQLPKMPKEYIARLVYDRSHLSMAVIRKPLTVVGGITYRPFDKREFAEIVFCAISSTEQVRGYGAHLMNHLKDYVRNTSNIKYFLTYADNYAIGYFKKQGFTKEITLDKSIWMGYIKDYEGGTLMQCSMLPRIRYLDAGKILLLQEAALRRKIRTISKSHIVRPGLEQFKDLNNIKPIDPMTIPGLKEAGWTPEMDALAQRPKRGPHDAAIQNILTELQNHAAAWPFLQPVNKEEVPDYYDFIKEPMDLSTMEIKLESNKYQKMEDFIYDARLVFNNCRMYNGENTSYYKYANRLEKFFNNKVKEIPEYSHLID

Saccharomyces cerevisiae [26] = assay: Reduction of growth of Saccharomyces cerevisiae harboring gcn5delta mutant at 0.2 mM after 48 hrs; format: functional, organism-based; in short: as §1
Saccharomyces cerevisiae [27] = assay: Growth inhibition of Saccharomyces cerevisiae BY4742 harboring rtt109delta mutant at 0.5 mM after 48 hrs; format: functional, organism-based; in short: as §1
Saccharomyces cerevisiae [28] = assay: Growth inhibition of Saccharomyces cerevisiae S288c harboring elp3delta mutant at 0.5 mM after 48 hrs; format: functional, organism-based; in short: as §1
Saccharomyces cerevisiae [29] = assay: Reduction of growth of Saccharomyces cerevisiae harboring gcn5delta mutant at 0.5 mM after 48 hrs; format: functional, organism-based; in short: as §1
Saccharomyces cerevisiae [30] = assay: Growth inhibition of Saccharomyces cerevisiae S288c harboring sas2delta mutant at 0.5 mM after 48 hrs; format: functional, organism-based; in short: as §1
Saccharomyces cerevisiae [31] = assay: Growth inhibition of Saccharomyces cerevisiae BY4742 harboring gcn5delta mutant at 0.5 mM after 48 hrs; format: functional, organism-based; in short: as §1
Saccharomyces cerevisiae [32] = assay: Reduction of wild type Saccharomyces cerevisiae growth at 0.5 mM after 48 hrs; format: functional, organism-based; in short: as §1
Saccharomyces cerevisiae [33] = assay: Growth inhibition of Saccharomyces cerevisiae S288c harboring gcn5delta mutant at 0.5 mM after 48 hrs; format: functional, organism-based; in short: as §1

C/C(=N/Nc1nc(-c2ccc(Cl)cc2)cs1)c1ccccn1
active: Activity (Saccharomyces cerevisiae [1]) | Activity (Saccharomyces cerevisiae [2])

COc1cc(/C=C/C(=O)CC(=O)/C=C/c2ccc(O)c(OC)c2)ccc1O
active: growth inhibition (GI) (Saccharomyces cerevisiae [4]) | growth inhibition (GI) (Saccharomyces cerevisiae [6])
inactive: growth inhibition (GI) (Saccharomyces cerevisiae [3]) | growth inhibition (GI) (Saccharomyces cerevisiae [5]) | growth inhibition (GI) (Saccharomyces cerevisiae [7])

CC(C)=NNc1nc(-c2ccc(Cl)cc2)cs1
active: inhibition [8] | Activity (Saccharomyces cerevisiae [9]) | inhibition (U-87MG ATCC [10]) Dose-dependent effect | growth inhibition (GI) (Saccharomyces cerevisiae [11]) | inhibition (U-87MG ATCC [13]) | inhibition (Homo sapiens [14]) | growth inhibition (GI) (Saccharomyces cerevisiae [15]) | growth inhibition (GI) (Saccharomyces cerevisiae [18]) Dose-dependent effect | inhibition (Homo sapiens [19]) Dose-dependent effect | growth inhibition (GI) (Saccharomyces cerevisiae [20]) Dose-dependent effect | inhibition (HeLa [23]) | inhibition (HeLa [24]) Dose-dependent effect | Activity (Saccharomyces cerevisiae [26])
30%: viability at 100 µM [16]
Non-toxic: Activity (HeLa [12]) | Activity [22]
50%: inhibition [25]
inactive: inhibition [17] | inhibition [21]

CC/C(C)=N/Nc1nc(-c2ccc(Cl)cc2)cs1
active: Activity (Saccharomyces cerevisiae [9]) | growth inhibition (GI) (Saccharomyces cerevisiae [11]) | growth inhibition (GI) (Saccharomyces cerevisiae [15]) | Activity (Saccharomyces cerevisiae [26])

Clc1ccc(-c2csc(NN=C3CCCC3)n2)cc1
active: Activity (Saccharomyces cerevisiae [29]) | growth inhibition (GI) (Saccharomyces cerevisiae [31]) | Activity (Saccharomyces cerevisiae [32]) | growth inhibition (GI) (Saccharomyces cerevisiae [33])
inactive: growth inhibition (GI) (Saccharomyces cerevisiae [27]) | growth inhibition (GI) (Saccharomyces cerevisiae [28]) | growth inhibition (GI) (Saccharomyces cerevisiae [30])

CCC(CC)=NNc1nc(-c2ccc(Cl)cc2)cs1
active: Activity (Saccharomyces cerevisiae [9]) | growth inhibition (GI) (Saccharomyces cerevisiae [11]) | growth inhibition (GI) (Saccharomyces cerevisiae [15]) | Activity (Saccharomyces cerevisiae [26])
